How the values were obtained:
[1] = target: T1, Serotonin 3 (5-HT3) receptor (Rattus norvegicus, UniProt P35563+Q9JJ16); assay: Concentration required to inhibit the binding of radioligand [3H]GR-65630 to serotonin 5-hydroxytryptamine-3 receptor (5-HT 3 receptor)in rat brain cortical membrane; assay type: tissue-based
T1 sequence (P35563 whole entry): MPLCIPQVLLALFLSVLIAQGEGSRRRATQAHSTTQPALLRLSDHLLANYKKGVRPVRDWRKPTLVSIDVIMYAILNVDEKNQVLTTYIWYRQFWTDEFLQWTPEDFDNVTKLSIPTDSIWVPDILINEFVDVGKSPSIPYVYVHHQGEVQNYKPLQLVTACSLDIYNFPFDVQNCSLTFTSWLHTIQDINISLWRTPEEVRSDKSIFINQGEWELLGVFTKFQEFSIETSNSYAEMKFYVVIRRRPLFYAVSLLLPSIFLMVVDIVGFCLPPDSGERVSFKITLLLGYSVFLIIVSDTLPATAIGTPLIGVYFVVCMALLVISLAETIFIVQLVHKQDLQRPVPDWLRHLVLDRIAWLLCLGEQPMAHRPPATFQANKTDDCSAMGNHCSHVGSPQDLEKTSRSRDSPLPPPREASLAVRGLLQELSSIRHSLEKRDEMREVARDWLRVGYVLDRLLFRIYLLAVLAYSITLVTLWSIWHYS
T1 sequence (Q9JJ16 whole entry): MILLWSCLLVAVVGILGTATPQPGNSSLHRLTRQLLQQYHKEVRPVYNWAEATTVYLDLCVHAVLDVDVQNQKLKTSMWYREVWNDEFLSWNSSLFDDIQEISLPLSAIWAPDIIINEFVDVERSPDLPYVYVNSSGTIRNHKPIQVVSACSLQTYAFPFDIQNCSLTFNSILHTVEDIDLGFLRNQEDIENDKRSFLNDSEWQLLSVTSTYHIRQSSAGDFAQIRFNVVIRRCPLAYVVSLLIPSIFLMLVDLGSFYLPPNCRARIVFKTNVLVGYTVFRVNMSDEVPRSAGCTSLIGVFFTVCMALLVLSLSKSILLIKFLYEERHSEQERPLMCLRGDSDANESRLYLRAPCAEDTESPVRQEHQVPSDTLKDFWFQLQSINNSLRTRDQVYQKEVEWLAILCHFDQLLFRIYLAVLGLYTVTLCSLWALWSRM

D(2) dopamine receptor [2] = target: T2, D(2) dopamine receptor (Rattus norvegicus, UniProt P61169); assay: Inhibition of the binding of radioligand [3H]spiperone to dopamine receptor D2 in rat brain synaptic membrane; assay type: cell membranes
T2 sequence (P61169 whole entry): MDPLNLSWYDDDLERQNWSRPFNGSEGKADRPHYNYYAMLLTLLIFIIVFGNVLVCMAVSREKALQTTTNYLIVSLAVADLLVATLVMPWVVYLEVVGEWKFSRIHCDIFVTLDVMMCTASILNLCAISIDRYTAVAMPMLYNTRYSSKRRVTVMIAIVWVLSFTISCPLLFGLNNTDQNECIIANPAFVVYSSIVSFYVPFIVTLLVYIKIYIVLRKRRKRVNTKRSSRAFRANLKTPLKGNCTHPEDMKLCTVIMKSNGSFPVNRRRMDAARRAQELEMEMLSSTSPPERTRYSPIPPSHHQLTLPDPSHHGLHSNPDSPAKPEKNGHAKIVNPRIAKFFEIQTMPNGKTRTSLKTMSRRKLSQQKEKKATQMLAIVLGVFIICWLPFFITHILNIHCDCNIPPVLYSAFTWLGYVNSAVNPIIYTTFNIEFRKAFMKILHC

[3] = target: T1, Serotonin 3 (5-HT3) receptor; assay: Concentration of compound required to inhibit the binding of radioligand [3H]GR-65630 to 5-hydroxytryptamine 3 receptor in rat brain cortical membrane; assay type: cell membranes
Summary of the method: (§1)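 Displacement of [³H]GR65630 from rat cerebral cortex membranes, following an earlier [³H]quipazine binding protocol. IC50, the concentration giving 50% inhibition of specific binding, in nM by probit (linear regression) analysis. Values given as mean with 95% confidence limits.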

D(2) dopamine receptor [4] = target: T2, D(2) dopamine receptor; assay: Concentration of compound required to inhibit the binding of radioligand [3H]-spiperone to Dopamine receptor D2 in rat striatum; assay type: tissue-based
Summary of the method: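 Competition binding against [³H]spiperone in rat striatum. IC50, the concentration inhibiting 50% of specific radioligand binding, in nM by probit (linear regression) analysis. Reported as mean with 95% confidence limits.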

[5] = target: T3, 5-hydroxytryptamine receptor 4 (Cavia porcellus, UniProt O70528); assay: Concentration of compound required to inhibit the binding of radioligand [3H]GR-113808 to 5-hydroxytryptamine 4 receptor in guinea pig striatum; assay type: tissue-based
T3 sequence (O70528 whole entry): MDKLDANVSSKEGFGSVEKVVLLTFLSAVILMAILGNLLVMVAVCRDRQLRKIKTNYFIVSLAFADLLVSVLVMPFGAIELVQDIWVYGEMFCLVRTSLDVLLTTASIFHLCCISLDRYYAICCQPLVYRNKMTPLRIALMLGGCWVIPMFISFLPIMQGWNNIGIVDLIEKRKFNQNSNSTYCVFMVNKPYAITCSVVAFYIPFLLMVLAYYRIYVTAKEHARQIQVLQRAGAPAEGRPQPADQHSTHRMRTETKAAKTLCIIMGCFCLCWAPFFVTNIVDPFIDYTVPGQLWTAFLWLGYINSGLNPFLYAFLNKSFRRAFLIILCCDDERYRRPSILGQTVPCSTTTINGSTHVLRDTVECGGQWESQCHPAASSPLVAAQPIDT

[6] = target: T1, Serotonin 3 (5-HT3) receptor; assay: Concentration of compound required to inhibit the binding of radioligand [3H]GR-65630 to serotonin 5-hydroxytryptamine 3 receptor in rat cortical membrane; assay type: cell membranes; summary of the method: as §1
Canis familiaris [7] = assay: Percent inhibition of apomorphine (0.3 mg/kg) induced emesis in dogs when 1 mg/kg of compound administered perorally; assay type: functional; conditions: Canis lupus familiaris, route oral
Summary of the method: (§2)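 Male beagle dogs weighing 10–16 kg, in groups of three to six, were pretreated orally with test compound. Apomorphine hydrochloride (0.3 mg/kg) was injected subcutaneously 2 h later to elicit emesis.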

[8] = target: T3, 5-hydroxytryptamine receptor 4; assay: Inhibition of [3H]GR-113808 binding to guinea pig striatum 5-hydroxytryptamine 4 receptor; assay type: tissue-based
[9] = target: T1, Serotonin 3 (5-HT3) receptor; assay: Inhibition of [3H]GR-65630 binding to rat cortical membrane serotonin 5-hydroxytryptamine 3 receptor
D(2) dopamine receptor [10] = target: T2, D(2) dopamine receptor; assay: Affinity towards Dopamine receptor D2 in rat striatum using [3H]spiperone as radioligand; assay type: tissue-based
D(2) dopamine receptor [11] = target: T2, D(2) dopamine receptor; assay: Affinity of compound towards Dopamine receptor D2 in rat striatum using [3H]spiperone as radioligand; assay type: tissue-based
Summary of the method: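 Competition binding against [3H]spiperone in rat striatal (brain synaptic) membranes. IC50 is the concentration giving 50% inhibition of specific radioligand binding, in nM, derived by linear regression (Probit analysis). Reported as mean with 95% confidence limits.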

D(3) dopamine receptor [12] = target: T4, D(3) dopamine receptor (Rattus norvegicus, UniProt P19020); assay: Concentration of compound required to inhibit the binding of radioligand [3H](R)-7-OH-DPAT to Dopamine receptor D3 in rat striatum.
T4 sequence (P19020 whole entry): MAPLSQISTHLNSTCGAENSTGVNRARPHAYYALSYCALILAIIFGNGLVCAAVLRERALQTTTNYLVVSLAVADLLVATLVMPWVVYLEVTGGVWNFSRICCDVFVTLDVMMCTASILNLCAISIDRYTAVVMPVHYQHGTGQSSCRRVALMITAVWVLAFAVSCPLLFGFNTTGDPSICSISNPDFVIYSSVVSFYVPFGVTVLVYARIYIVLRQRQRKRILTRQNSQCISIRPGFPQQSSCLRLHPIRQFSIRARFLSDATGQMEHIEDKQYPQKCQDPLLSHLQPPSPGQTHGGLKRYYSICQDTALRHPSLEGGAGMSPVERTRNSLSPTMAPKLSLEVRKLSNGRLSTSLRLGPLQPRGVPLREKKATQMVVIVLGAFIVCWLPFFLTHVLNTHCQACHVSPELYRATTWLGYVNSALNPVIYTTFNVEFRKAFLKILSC

Canis familiaris [13] = assay: Effective dose for inhibition of apomorphine (0.3 mg/kg) induced emesis in dogs when 1 mg/kg of compound administered perorally; assay type: functional, Canis lupus familiaris; conditions: route oral; summary of the method: as §2
D(3) dopamine receptor [14] = target: T4, D(3) dopamine receptor; assay: Concentration of compound required to inhibit the binding of radioligand [3H](R)-7-OH-DPAT to Dopamine receptor D3 in rat striatum; assay type: tissue-based
[15] = target: T3, 5-hydroxytryptamine receptor 4; assay: Concentration of compound required to inhibit the binding of radioligand [3H]GR-113808 to 5-hydroxytryptamine 4 receptor in guinea-pig striatum; assay type: tissue-based
[16] = target: T3, 5-hydroxytryptamine receptor 4; assay: Concentration of compound required to inhibit the binding of radioligand [3H]GR-113808 to serotonin 5-hydroxytryptamine 4 receptor in guinea-pig striatum; assay type: tissue-based
[17] = Canis lupus familiaris, read-out: ED50

SMILES | IC50 [1] | IC50 (D(2) dopamine receptor [2]) | inhibition in vivo at 1 mg/kg (Canis familiaris [7]) | Ki [8] | other results
CCN1CCN(C)CC(NC(=O)c2cc(Cl)cc3c2OCC3)C1 (stereo not drawn) | 29.9 nM | > 1000 nM |  |  | 
CCN1CCN(C)CC(NC(=O)c2cnc(NC)nc2OC)C1 (stereo not drawn) |  | > 1000 nM |  |  | IC50 [3]: 157 nM
COc1cc(N)c(Cl)cc1C(=O)NC1CN(C)CCN(Cc2ccccc2)C1 (stereo not drawn) |  |  |  |  | IC50 (D(2) dopamine receptor [4]): > 1000 nM; IC50 [5]: > 1000 nM; IC50 [6]: 2.07 nM
CCN1CCN(C)CC(NC(=O)c2cc(Cl)cn3ccnc23)C1 (stereo not drawn) | 148 nM | > 1000 nM |  |  | 
CCN1CCN(C)CC(NC(=O)c2cc(Cl)cc3c2OCC(=O)N3C)C1 (stereo not drawn) | 38.7 nM | > 1000 nM |  |  | 
CCN1CCN(C2CC2)CC(NC(=O)c2cc(Br)c(NC)nc2OC)C1 (stereo not drawn) | 0.69 nM | 12.9 nM | 25% |  | 
COc1cc(N)c(Cl)cc1C(=O)NC1CC2CCC(C1)N2Cc1ccccc1 (stereo not drawn) |  |  |  | 233 nM | 
CCN1CCN(CC)CC(NC(=O)c2cc(Cl)c(NC)nc2OC)C1 | 0.65 nM | 27.8 nM | 53% |  | 
CCOc1nc(NC)c(Cl)cc1C(=O)NC1CN(C)CCN(CC)C1 (stereo not drawn) | 0.55 nM | 42.9 nM | 40% |  | 
COc1cc(N)c(Cl)cc1C(=O)NC1CCN(C)CC1 |  |  |  | 832 nM | 
CCN1CCN(C)C[C@@H](NC(=O)c2cc(Cl)c(N)c3c2OCC3)C1 | 3.7 nM | 637 nM |  |  | 
CCN1CCN(C)C[C@@H](NC(=O)c2cc(Cl)c(OC)nc2NC)C1 | > 100 nM | > 1000 nM |  |  | 
COc1cc(N)c(Cl)cc1C(=O)NCCN(C)Cc1ccccc1 |  |  |  | 867 nM | Ki [9]: > 1000 nM; Ki (D(2) dopamine receptor [10]): 0.0243 µM
COc1cc(N)c(Cl)cc1C(=O)N[C@@H]1CN2CCC1CC2 |  |  |  | 383 nM | 
CCN1CCN(C)CC(NC(=O)c2cc(Br)c(N(C)C)nc2OC)C1 (stereo not drawn) |  |  | 83% |  | 
COc1cc(N)c(Cl)cc1C(=O)NC[C@@H]1CCN2CCC[C@@H]12 |  |  |  | 21 nM | Ki (D(2) dopamine receptor [11]): > 10 µM
CCN1CCN(C)CC(NC(=O)c2[nH]nc3ccccc23)C1 (stereo not drawn) | 6.56 nM | > 1000 nM |  |  | 
CCN1CCN(CC)CC(NC(=O)c2cc(Br)c(NC)nc2OC)C1 | 0.59 nM | 20.9 nM | 69% |  | 

SMILES | IC50 [1] | IC50 (D(2) dopamine receptor [2]) | inhibition in vivo at 1 mg/kg (Canis familiaris [7]) | Ki [8] | other results
CCOc1nc(NC)c(Br)cc1C(=O)NC1CN(C)CCN(CC)C1 (stereo not drawn) | 1.48 nM | 86.4 nM |  |  | 
CNc1nc(OC)c(C(=O)NC2CN(C)CCN(C)C2)cc1Cl | 1.3 nM | 137 nM | 20% |  | 
CNc1nc(OC)c(C(=O)NC2CN(C)CCN(C3CC3)C2)cc1Br (stereo not drawn) | 0.76 nM | 47.1 nM | 14% |  | 
CCNc1nc(OC)c(C(=O)NC2CN(C)CCN(CC)C2)cc1Cl (stereo not drawn) |  |  | 42% |  | 
CCN1CCN(C)C[C@@H](NC(=O)c2cc(Cl)c(NC)nc2OC)C1 |  |  | 52% |  | 
CCN1CCN(C)C[C@@H](NC(=O)c2cc(Cl)c(NC)cc2OC)C1 |  |  | 100% |  | IC50 (D(3) dopamine receptor [12]): 15.1 nM; IC50 [5]: > 1000 nM; ED50 (Canis familiaris [13]; [17]): 0.13 mg/kg; ED50 (Canis familiaris [13]; dose 1 mg/kg): 0.13 mg/kg
CCN1CCN(C)C[C@H](NC(=O)c2cc(Br)c(NC)nc2OC)C1 | 1.28 nM | 122 nM | 47% |  | IC50 (D(3) dopamine receptor [14]): 14.3 nM; IC50 [15]: > 1000 nM
CCN1CCN(C)CC(NC(=O)c2cc(Br)c(NC)nc2OC)C1 (stereo not drawn) | 0.97 nM |  |  |  | 
CCN1CCN(C)C[C@@H](NC(=O)c2cc(Br)c(NC)nc2OC)C1 | 1.2 nM | 6.88 nM | 100% |  | IC50 (D(3) dopamine receptor [14]): 1.13 nM; IC50 [16]: > 10000 nM; ED50 (Canis familiaris [13]; [17]): 0.12 mg/kg
COc1cc(N)c(Cl)cc1C(=O)NC1CC2CCC(C1)N2C (stereo in doubt) |  |  |  | 48 nM | 
COc1cc(N)c(Cl)cc1C(=O)NC1CC2CCC(C1)N2C (stereo in doubt; 2) |  |  |  | > 1000 nM | 
COc1cc(N)c(Cl)cc1C(=O)NC1CCN(Cc2ccccc2)CC1 [CLEBOPRIDE] |  |  |  | 104 nM | 
O=c1[nH]c2ccccc2n1CCCN1CCC(n2c(=O)[nH]c3cc(Cl)ccc32)CC1 [DOMPERIDONE] |  |  |  |  | IC50 [5]: > 1000 nM
CCN(CC)CCNC(=O)c1cc(Cl)c(N)cc1OC [METOCLOPRAMIDE] | 228 nM |  | 100% | 546 nM | IC50 (D(3) dopamine receptor [14]): 61.3 nM; Ki [9]: 210 nM; IC50 [16]: 912 nM; ED50 (Canis familiaris [13]; [17]): 0.45 mg/kg
CCOc1cc(N)c(Cl)cc1C(=O)NCC1CN(Cc2ccc(F)cc2)CCO1 (stereo not drawn) [MOSAPRIDE] |  |  |  | 69.9 nM | Ki [9]: 1190 nM; Ki (D(2) dopamine receptor [10]): > 10 µM
Cc1nccn1CC1CCc2c(c3ccccc3n2C)C1=O (stereo not drawn) [ONDANSETRON] |  | > 1000 nM |  |  | 
COc1cc(N)c(Cl)cc1C(=O)NC1CCN2CCCC1C2 (stereo not drawn) [RENZAPRIDE] |  |  |  | 40.4 nM | Ki [9]: 5.3 nM; Ki (D(2) dopamine receptor [10]): > 10 µM

Source: ChEMBL document CHEMBL1136809, “Synthesis and structure-affinity relationships of novel N-(1-ethyl-4-methylhexahydro-1,4-diazepin-6-yl)pyridine-3-carboxamides with potent serotonin 5-HT3 and dopamine D2 receptor antagonistic activity” (J Med Chem, 2003)
